Results from PMC2761715 (Molecular cancer therapeutics, 2009).

Columns and labels:
Format in all cases: cell-based
8226 cells = test: Cell death analysis, annexin V, FACS; settings: addition of 3-MA, supplemental data S5
LC3 = test: LC3-I to LC3-II conversion, western blot
Procedure, shortened: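 H929 or 8226 cells exposed 4 h to test peptide or scrambled peptide (50 µg/ml H929; 100 µg/ml 8226) or 100 uM tunicamycin; NAC arm: H929 at 4 × 10^5 cells/ml, 10 mM NAC 30 min then 50 µg/ml for 4 h. Lysed on ice in NP-40/Tris pH 7.6 buffer with protease/phosphatase inhibitors; 10 µg protein, 8% SDS-PAGE, PVDF blot for LC3-I/II.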

H929 cells [1] = test: Mitochondrial membrane potential; settings: H929, NAC 10 mM 30 min, then HYD1 50 µg/ml 4 hrs; Figure 5C
Procedure, shortened: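 H929 cells (4 × 10^5 cells/ml) pretreated 30 min with 10 mM NAC, then test compound 50 µg/ml for a further 4 h. Cells stained 15 min with 15 nM DiOC6, PBS-washed and resuspended, then loss of Δψm measured by flow cytometry; n=9.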

H929 cells [2] = test: Reactive oxygen species; settings: NAC 10 mM; supplementary data S7
H929 cells [3] = test: Neutral comet assay; settings: H929, 6 hours, 50 ug/ml HYD1 or HYDS or 50 ng/ml TRAIL, n=150; Figure 3D
Procedure, shortened: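 Neutral comet assay on H929 cells given 50 µg/ml test peptide, scrambled peptide, or 50 ng/ml TRAIL (positive control) for 6 h. 5,000 cells pelleted, taken up in PBS agar, layered onto frosted slides and run under neutral conditions. Comet moments measured from 50 images per treatment by CCD camera; n=150.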

Q: How did the “sensitization to HYD1 induced cell death” value (8226 cells) turn out when Cn1cnc(N)c2ncnc1-2 [3-MA, 3-Methyladenine] was run?
A: The value was “sensitized 8226 cells to HYD1 induced cell death”.

Q: Which “reversal of HYD1-induced increase in LC3-II by NAC” value (LC3; H929, NAC 10 mM 30 min, then HYD1 50 µg/ml 4 hrs, Figure 5D) does the source give for CC(=O)N[C@@H](CS)C(=O)O [NAC, N-acetyl-L-cysteine] here?
A: The value was “completely reversed”.

Q: What about the “reversal of HYD1-induced loss in Δψm by NAC” value (H929 cells [1]) of the same compound?
A: Its value is “not reversed by pretreatment with NAC”.

Q: And the “inhibition of ROS production by NAC” value (H929 cells [2])?
A: Its value is “effective in inhibiting the production of ROS”.

Q: For TRAIL, which “comet moments (double stranded DNA breaks)” value (H929 cells [3]) is on record?
A: Its value is “significant increase in comet moments”.

Q: Tunicamycin was tested. Which “conversion of LC3-I to LC3-II” value (LC3; 4 hour treatment, 50 µg/ml HYD1 for H929, 100 ug/ml for 8226, 100 uM tunicamycin) did it give?
A: Its value is “increased conversion of LC3-I to LC3-II”.
